Source: PubChem (several laboratories)
MEX-5 binding: C. elegans MEX-5 TCR-2 RNA binding activity | Q9XUB2 | MEX-5/FITC-TCR2 RNA binding, fluorescence polarization; active compounds read low | activity score (negative = inhibition of binding), % at 10 µM | 300,000 tested, 0.38% active;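 active = inhibition past about -25% in most replicates, and total fluorescence under double the plate's negative control median, limit read from the data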
CendR NRP1 mod: modulators of CendR peptide binding to human neuropilin-1. O14786. FAM-RPARPAR peptide binding to NRP-1, fluorescence polarization. inhibition, % at 25 µM. 360,000 tested, 0.85% active;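 active = inhibition or corrected inhibition above about 18%, plus a signal ratio from 0.5 to 1.5, limit read from the data, passing the limit was not always enough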
Target sequence (O14786 whole entry, looked up): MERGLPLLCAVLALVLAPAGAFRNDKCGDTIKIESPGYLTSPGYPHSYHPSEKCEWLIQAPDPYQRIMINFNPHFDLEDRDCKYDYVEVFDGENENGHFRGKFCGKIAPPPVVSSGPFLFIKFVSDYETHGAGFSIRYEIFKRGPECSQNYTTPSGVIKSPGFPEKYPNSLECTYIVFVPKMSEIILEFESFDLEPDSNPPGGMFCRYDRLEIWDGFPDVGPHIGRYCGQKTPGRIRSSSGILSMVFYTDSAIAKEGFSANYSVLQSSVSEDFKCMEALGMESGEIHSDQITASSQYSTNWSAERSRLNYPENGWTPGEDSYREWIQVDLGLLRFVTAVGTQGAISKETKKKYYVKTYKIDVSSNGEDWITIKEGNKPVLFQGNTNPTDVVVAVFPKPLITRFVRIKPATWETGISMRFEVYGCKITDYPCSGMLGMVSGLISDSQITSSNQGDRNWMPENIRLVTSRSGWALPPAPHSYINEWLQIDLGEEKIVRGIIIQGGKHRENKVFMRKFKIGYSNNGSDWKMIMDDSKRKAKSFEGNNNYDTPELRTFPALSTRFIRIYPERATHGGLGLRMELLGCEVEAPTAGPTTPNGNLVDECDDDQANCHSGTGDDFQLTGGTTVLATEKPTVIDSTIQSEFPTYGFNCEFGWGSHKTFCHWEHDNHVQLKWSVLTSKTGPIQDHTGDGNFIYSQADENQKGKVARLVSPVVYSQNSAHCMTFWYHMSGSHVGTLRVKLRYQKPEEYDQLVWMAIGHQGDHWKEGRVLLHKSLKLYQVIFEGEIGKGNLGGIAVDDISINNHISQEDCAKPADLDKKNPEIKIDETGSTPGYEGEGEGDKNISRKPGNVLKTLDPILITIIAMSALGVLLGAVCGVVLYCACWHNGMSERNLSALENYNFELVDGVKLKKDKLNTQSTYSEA
DNA FID counter: displaces DNA intercalator in HCV helicase counter-screen. AID 1845. 290,000 tested, 0.17% active. DNA fluorescent intercalator displacement, fluorescence. inhibition, % at 7.9 µM; in the data active = inhibition above about 37%;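 also: higher means more ethidium bromide displaced from hairpin DNA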
core dimer inh: HCV core protein dimerization inhibition | TR-FRET GST/Flag-core106 dimerization, 1536-well | inhibition, % at 5 µM | 300,000 tested, 0.33% active | AID 1899;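 active = inhibition above the mean of all tested compounds plus 3 SD, set per screening campaign, cut at about 45% in these data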
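Material: Tagged HCV core106 pair (GST and Flag) | Amount: GST-core106 13.5 nM, Flag-core106 17 nM | Medium: KF-containing HEPES buffer, pH 7.45, DTT, CHAPS, BSA | Reagent: Eu donor and XL665 acceptor anti-tag antibodies | Schedule: 4 h at 22.5 °C | Technique: Time-resolved FRET, ex 340 nm, em 617 and 671 nm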
Of the large screens only hits and unclear results are named; the others gave an inactive call. A selection: hits, their analogues and other compounds. The true share with any hit is near 1.5%.

CC1(C(=O)NS(C)(=O)=O)CCN1C(=O)C/C=C/c1ccccc1 (stereo unspecified)	none (no result: MEX-5 binding, DNA FID counter, core dimer inh)
CCc1nc2c(OCc3ccc(C(=O)OC)cc3)cccn2c1N(C)C(=O)CC(C)C	CendR NRP1 mod 25.8 (no result: MEX-5 binding, DNA FID counter, core dimer inh)
CC1CCN(c2nc3ccccc3nc2C(C#N)C(=O)NC2CCCCC2)CC1 (stereo unspecified)	MEX-5 binding -29 (no result: CendR NRP1 mod, DNA FID counter)
CC1=C(C(=O)N2CCOCC2)CC(CC(=O)NCCCN(C)C)C(=O)N1CCCN1CCCC1=O (stereo unspecified)	none (no result: MEX-5 binding, DNA FID counter, core dimer inh)
O=C(Cn1cnc2scc(-c3ccccc3)c2c1=O)NCc1ccco1	core dimer inh 56.3
N=C1C(c2nc(-c3ccc(Cl)cc3)cs2)=C(O)CN1NC(=O)c1ccc(O)cc1	none
C#CCOCCOCCOCCNc1nc(N2CCN(C(=O)CCCCCCCCCCNC(=O)[C@@H](CCSC)n3cc(CCO)nn3)CC2)nc(N2CCN(C(=O)CCCCCCCCCCNC(=O)[C@H](CCCN=C(N)N)n3cc(C[C@@H](C)CC)nn3)CC2)n1	CendR NRP1 mod 21 (no result: MEX-5 binding, DNA FID counter)
CC(=O)c1cccc(S(=O)(=O)N2CCC(C(=O)O)CC2)c1	none
COC(=O)Cc1ccc(NC(=S)NCCCO)cc1	CendR NRP1 mod 40
O=C(Nc1ccccc1C(=O)N1CCOCC1)c1cc2ccccc2o1	CendR NRP1 mod 22
CCOC(=O)c1c(N)sc2c1CCSC2	core dimer inh 55
COc1cccc(CNC(=O)CCC2CCCN(C(=O)c3cccc(Cl)c3)C2)c1 (stereo unspecified)	none
CCOc1cc(C2NC(=O)NC(c3ccccc3)=C2C(C)=O)ccc1OCC(N)=O (stereo unspecified)	CendR NRP1 mod 47.2
NC(=O)COC(=O)c1c2c(nc3ccccc13)CCC2	CendR NRP1 mod 20
C[C@H](CO)N1C[C@H](C)[C@H](CN(C)Cc2ccncc2)Oc2cc(-c3ccccc3F)ccc2S1(=O)=O	none (no result: MEX-5 binding, DNA FID counter, core dimer inh)
O=C(O)c1cccc(N2C(=O)c3cc([N+](=O)[O-])cc4cc([N+](=O)[O-])cc(c34)C2=O)c1	CendR NRP1 mod 26
COc1ccc(C2C(C(=O)c3cccs3)=C(O)C(=O)N2c2nncs2)cc1 (stereo unspecified)	MEX-5 binding -85.1
COc1ccc(-c2csc(C(C)(O)c3cccnc3)n2)cc1 (stereo unspecified)	none (no result: MEX-5 binding, DNA FID counter, core dimer inh)
O=C(NCc1ccccc1)C1=C[C@H](C2CCCCC2)C[C@H](OCc2ccc(CO)cc2)O1	CendR NRP1 mod 18
O=C(Nc1ccccc1Cl)NC1(C(=O)NCC2CCCO2)CCCCC1 (stereo unspecified)	none
CC(C)(C)N(NC(=O)Nc1ccc(Cl)cc1)C(=O)c1ccccc1	CendR NRP1 mod 29.3
O=C(COc1ccccc1)N[C@@H]1c2ccccc2CC[C@H]1OCc1ccccc1	none (no result: MEX-5 binding, DNA FID counter, core dimer inh)
O=[N+]([O-])c1ccc(N2N=C(c3ccco3)CC2c2ccccc2)cc1 (stereo unspecified)	core dimer inh 87
CC(C)(C)NC(=O)COC(=O)c1c2c(nc3ccccc13)CCC2	core dimer inh 53
CCC1(O)C(=O)OCc2c1cc1n(c2=O)Cc2cc3cc(O)ccc3nc2-1 (stereo unspecified)	CendR NRP1 mod 45.3 (no result: MEX-5 binding, DNA FID counter, core dimer inh)
O=C(COC(=O)c1cc(S(=O)(=O)N2CCc3ccccc3C2)ccc1Cl)NCc1ccco1	none
Cc1cccc(NC(=O)c2ccc(OCc3c(C)noc3C)cc2)c1	CendR NRP1 mod 29 (no result: MEX-5 binding, DNA FID counter, core dimer inh)
O=C(c1cc(-c2ccccc2)nc2ccccc12)N1CCCC1	none
O=C1C2C3CCCC3=C3CCCC3C2C(=O)N1c1cccc(Cl)c1 (stereo unspecified)	none
C=CCn1c(Cc2cccc3ccccc23)n[nH]c1=S	none
Cc1ccc(S(=O)(=O)Nc2cc3c(C(=O)Nc4ccccc4)c(C)oc3c3ccccc23)cc1	core dimer inh 50
CCOC(=O)c1oc2ccc(S(=O)(=O)n3nc(-c4ccccc4)cc3N)cc2c1C	none
COc1cc2c(c(OC)c1OC)C(=O)C(=Cc1ccccc1)O2	CendR NRP1 mod 26 (no result: MEX-5 binding, DNA FID counter, core dimer inh)
Cc1cc(C)c(C(=O)COC(=O)c2ccc([N+](=O)[O-])o2)cc1C	none
O=C(Nc1nc(-c2ccccc2)cs1)c1ccco1	none
Cc1cc(N2CCN(C)CC2)nc2ccc(NC(=S)NCCN3CCc4ccccc4C3)cc12	DNA FID counter 37.8
CCc1nc2ccc(C(=O)NCCc3c[nH]c4ccccc34)cn2c1N(C=O)CCC(C)C	none (no result: MEX-5 binding, DNA FID counter, core dimer inh)
C[C@H](CO)N1C[C@H](C)[C@@H](CN(C)S(=O)(=O)c2ccccc2)Oc2ccc(NC(=O)Cc3ccccc3)cc2C1=O	CendR NRP1 mod 23.7 (no result: MEX-5 binding, DNA FID counter, core dimer inh)
NC(=O)C1=C[C@H](C2CCCCC2)C[C@H](OCc2ccc(CO)cc2)O1	CendR NRP1 mod 28
CC1=NN(c2cccc(C(=O)O)c2)C(=O)/C1=C\C=C\c1ccco1	MEX-5 binding -26.8
CCOC(=O)[C@]12CCCC=C1N(Cc1ccccc1)C(=O)[C@H](CC(=O)NCc1cccc(C(F)(F)F)c1)C2	none (no result: MEX-5 binding, DNA FID counter, core dimer inh)
O=C(NCc1ccccc1)[C@@H]1CCCN1C(=O)[C@@H]1CCCN1C(=O)c1cccs1	none (no result: MEX-5 binding, DNA FID counter, core dimer inh)
CCN(CCNC(=O)c1cccc(N2CCCC2=O)c1)c1ccccc1	none
COc1ccc(/C=N/NC(=O)c2cc(C(C)(C)C)[nH]n2)cc1COc1ccc(F)cc1F	CendR NRP1 mod 39
CC(=O)Nc1cccc(NC(=O)c2cccc(-c3ccc(O)cc3)c2)c1	none
O=C(O)c1cccc(N2C(=O)c3cccc4cccc(c34)C2=O)c1	none (no result: core dimer inh)
Cc1c(Br)c([N+](=O)[O-])nn1CC(=O)NCc1cccs1	CendR NRP1 mod 25
CC1CC1C(=O)Nc1ccc(S(=O)(=O)N2CCCCC2)cc1 (stereo unspecified)	none (no result: MEX-5 binding, DNA FID counter, core dimer inh)
Cc1cccc(C)c1NC(=O)C(c1cc2ccccc2o1)N1CCC(c2ccccc2)CC1 (stereo unspecified)	none (no result: MEX-5 binding, DNA FID counter, core dimer inh)
CC(C)=CC(=O)N1CCC(Oc2cccc(C(=O)NCc3ccccn3)c2)CC1	none (no result: MEX-5 binding, DNA FID counter, core dimer inh)
Cc1cc(N2CCN(C)CC2)nc2ccc(NC(=S)NCCCN3CCc4ccccc4C3)cc12	DNA FID counter 40.8
COCCNC(=O)C1CCCN(Cc2cccc(C(F)(F)F)c2)CC1 (stereo unspecified)	none (no result: MEX-5 binding, DNA FID counter, core dimer inh)
C(=C\c1ccccc1)/CN1CCN(C(c2cc3ccccc3o2)c2nnnn2-c2ccc3c(c2)OCCO3)CC1 (stereo unspecified)	none (no result: MEX-5 binding, DNA FID counter, core dimer inh)
COC(=O)c1cc(S(=O)(=O)N2CCOCC2)c(Cl)cc1N1CCOCC1	none
Cc1ccc(S(=O)(=O)N2CCCC2)cc1C(=O)NCC(C)(C)N1CCOCC1	none (no result: MEX-5 binding, DNA FID counter, core dimer inh)
COCCNC(=O)C1Cc2cc(S(=O)(=O)N3CCCC3)ccc2N1C(C)=O (stereo unspecified)	CendR NRP1 mod 24
CSc1cnc2c(=O)[nH]c(=O)n(C)c2n1	CendR NRP1 mod 26.8
CC(=O)Nc1ccc(S(=O)(=O)N2CCN=C2SCc2ccc(C)cc2)cc1	none
CCC1=C(OC(=O)N(CC)CC)N2C(=O)OC(=NCCOC)[C@]2(Cc2ccccc2)[C@H]2C1=CC[C@H]1C(=O)N(C)C(=O)[C@H]12	CendR NRP1 mod 24 (no result: DNA FID counter)
Cc1ccc2c(C)c(C(=O)Nc3ccc(S(N)(=O)=O)cc3)oc2c1C	CendR NRP1 mod 39.6
COCCNC(=O)C(=O)Nc1ccc(Br)cc1	none
CCCc1cn(CC(C)n2c(=O)c3ccccc3n2Cc2cc(C(C)C)no2)nn1 (stereo unspecified)	none (no result: MEX-5 binding, DNA FID counter, core dimer inh)
N/C(=N\OC(=O)c1ccc(Cl)cc1)c1ccccn1	CendR NRP1 mod 19.8
